pIC50: −log10 of the molar value. Starred links: 1 amine or outer side, 2 acyl side, 3 side chain; linkers in the order of their positions; H or OH if unused. Non-standard residues stand in square brackets, D forms with d. Residues, ends and D or L forms follow the SMILES beside them. ξ: configuration not given here. *: point of attachment. Hydrocinnamoyl = O=C(CCc1ccccc1)*; ξF = NC(Cc1ccccc1)C(=O)O; Cbz = O=C(OCc1ccccc1)*; Boc = CC(C)(C)OC(=O)*; ξL = CC(C)CC(N)C(=O)O; CO = O=C([*:1])[*:2]; NHBn = c1ccc(CN*)cc1; ξAbu = CCC(N)C(=O)O; ξS = NC(CO)C(=O)O; CH2F = FC*
Tests used:
[1] = target: Cathepsin B (Homo sapiens) (UniProt P07858); assay: Compound was tested for inhibitory against cathepsin B
How it was run: (§1)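 Rates of enzyme inactivation for cathepsins B and L were measured using Cbz-Phe-Arg-AMC as the fluorogenic substrate, under previously published assay conditions.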

[2] = target: T1, Calpain-1 catalytic subunit (Homo sapiens) (UniProt P07384); assay: Inhibition of Calpain-I receptor
T1 sequence (whole entry): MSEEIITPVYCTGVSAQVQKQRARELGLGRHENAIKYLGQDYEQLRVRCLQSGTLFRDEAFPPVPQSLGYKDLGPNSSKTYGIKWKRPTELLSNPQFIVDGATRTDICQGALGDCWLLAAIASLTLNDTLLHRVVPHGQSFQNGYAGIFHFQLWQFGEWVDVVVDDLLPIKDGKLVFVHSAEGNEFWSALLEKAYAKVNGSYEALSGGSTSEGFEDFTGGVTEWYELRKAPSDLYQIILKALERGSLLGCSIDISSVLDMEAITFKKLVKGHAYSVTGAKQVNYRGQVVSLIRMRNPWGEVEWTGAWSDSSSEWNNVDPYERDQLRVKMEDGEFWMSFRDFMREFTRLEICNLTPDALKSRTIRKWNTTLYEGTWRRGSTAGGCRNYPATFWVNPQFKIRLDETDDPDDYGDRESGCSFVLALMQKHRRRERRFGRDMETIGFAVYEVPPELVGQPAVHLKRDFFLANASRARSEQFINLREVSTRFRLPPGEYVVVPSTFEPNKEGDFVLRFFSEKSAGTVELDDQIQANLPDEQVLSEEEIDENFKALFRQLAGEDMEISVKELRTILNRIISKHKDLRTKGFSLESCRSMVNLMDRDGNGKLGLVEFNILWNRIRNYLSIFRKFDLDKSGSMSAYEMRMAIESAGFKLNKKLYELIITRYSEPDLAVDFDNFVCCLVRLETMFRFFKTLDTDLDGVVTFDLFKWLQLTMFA

[3] = target: Procathepsin L (Homo sapiens) (UniProt P07711); assay: Compound was tested for inhibitory against cathepsin L; how it was run: as §1
Chain of Procathepsin L (Homo sapiens) (P07711 114-333 limits assumed): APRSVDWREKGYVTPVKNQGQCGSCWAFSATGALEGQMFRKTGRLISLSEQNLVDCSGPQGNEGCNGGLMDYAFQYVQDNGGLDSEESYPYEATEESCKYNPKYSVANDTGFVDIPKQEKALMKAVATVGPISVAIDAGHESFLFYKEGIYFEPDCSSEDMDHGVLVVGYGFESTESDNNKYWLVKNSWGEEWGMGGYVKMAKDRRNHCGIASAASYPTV

MOLT-4 [4] = assay: Inhibitory activity against MOH-4 cells(Human Leukemia T- cells) using intact cell assay method.; assay type: functional, cell-based
How it was run: (§2)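 Molt-4 cells (2×10^7/mL in HEPES-buffered saline, pH 7.2–7.5) were preincubated with inhibitor for 10 min at 37 °C, then challenged for 30 min at 37 °C by adding medium containing inhibitor, 10 mM Ca2+ and 40 μM ionomycin. Lysates were immunoblotted for calpain I-mediated spectrin breakdown products. Percent inhibition came from densitometry against no-inhibitor samples; IC50 by nonlinear regression.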

[5] = target: Procathepsin L (Homo sapiens) (UniProt P07711); assay: Compound was tested for inhibitory activity against cathepsin L; how it was run: as §1
[6] = target: Cathepsin B (Homo sapiens) (UniProt P07858); assay: Compound was tested for inhibitory against Cathepsin B; how it was run: as §1
[7] = target: Procathepsin L (Homo sapiens) (UniProt P07711); assay: Compound was tested for inhibitory against cathepsin L.; how it was run: as §1
[8] = target: Cathepsin B (Homo sapiens) (UniProt P07858); assay: Compound was tested for inhibitory activities against cathepsin B; how it was run: as §1
MOLT-4 [9] = assay: Inhibitory activity against […] cells(Human Leukemia T- cells) using intact cell assay method, at 10 uM; assay type: functional; how it was run: as §2
[10] = target: T1, Calpain-1 catalytic subunit (Homo sapiens); assay: Compound was tested for inhibitory uM
[11] = target: Cathepsin B (Homo sapiens) (UniProt P07858); assay: Compound was tested for inhibitory activity against cathepsin B
How it was run: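 Rate of inactivation of cathepsin B, with Cbz-Phe-Arg-AMC as substrate.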

Compound	K [1] [M⁻¹ s⁻¹]	K [2] [M⁻¹ s⁻¹]	K [3] [M⁻¹ s⁻¹]	pIC50 (MOLT-4 [4])	other results
CC(C)C[C@H](N)C(=O)N[C@@H](Cc1ccccc1)C(=O)CF (H-Leu-Phe-CH2F)	25	8000	250		
CC(C)[C@H](NC(=O)OCc1ccccc1)C(=O)NC(Cc1ccccc1)C(=O)CF (stereo partly drawn) (Cbz-Val-[ξF]-CH2F)	360	35000	21500		
CC(C)C[C@H](NC(=O)[C@H]1O[C@@H]1C(=O)O)C(=O)NCCCCN=C(N)N		4700			
CC(C)C[C@H](NC(=O)NCc1ccccc1)C(=O)NC(Cc1ccccc1)C(=O)CF (stereo partly specified) ({NHBn-CO}-Leu-[ξF]-CH2F)		67000		6.10	K [5]: 9400 M⁻¹ s⁻¹; K [6]: 275 M⁻¹ s⁻¹
CC(C)C[C@H](NC(=O)CCc1ccccc1)C(=O)NC(Cc1ccccc1)C(=O)CF (stereo partly specified) (Hydrocinnamoyl-Leu-[ξF]-CH2F)	600	26600	800		
CC(C)C[C@H](NC(=O)N1CCc2ccccc2C1)C(=O)NC(Cc1ccccc1)C(=O)CF (stereo partly specified)			48400	6.70	K [6]: 7500 M⁻¹ s⁻¹
CC(C)C[C@H](NS(=O)(=O)N1CCOCC1)C(=O)NC(Cc1ccccc1)C(=O)CF (stereo partly specified)	100	67200		5.00	K [7]: 3200 M⁻¹ s⁻¹
CC(C)C[C@H](NC(=O)OC(C)(C)C)C(=O)NC(Cc1ccccc1)C(=O)CF (stereo partly drawn) (Boc-Leu-[ξF]-CH2F)		68600	100		K [8]: 150 M⁻¹ s⁻¹; inhibition at 10 µM (MOLT-4 [9]): 42%
CC(C)CC(NC(=O)OCc1ccccc1)C(=O)N[C@@H](CC(C)C)C(=O)NC(Cc1ccccc1)C(=O)CF (stereo partly specified) (Cbz-[ξL]-Leu-[ξF]-CH2F)	4600	290000	256000	7.00	
CC(NC(=O)[C@H](Cc1ccccc1)NC(=O)OCc1ccccc1)C(=O)CF (stereo partly specified)			110000		K [10]: No significant inhibition; K [11]: 21000 M⁻¹ s⁻¹

Continued, in another order:

K [1] [M⁻¹ s⁻¹]	K [2] [M⁻¹ s⁻¹]	K [3] [M⁻¹ s⁻¹]	pIC50 (MOLT-4 [4])	Compound	other results
9000	100000		5.89	CC(C)C[C@H](NC(=O)OCc1ccccc1)C(=O)NC(COC1CCCCO1)C(=O)CF (stereo partly specified)	K [5]: 22600 M⁻¹ s⁻¹
24500	24200	64000		CCC(NC(=O)[C@H](CC(C)C)NC(=O)OCc1ccccc1)C(=O)CF (stereo partly drawn) (Cbz-Leu-[ξAbu]-CH2F)	
300	136000	5000	6.70	CC(C)C[C@H](NC(=O)OCc1ccccc1)C(=O)NC(Cc1ccccc1)C(=O)CF (stereo partly drawn) (Cbz-Leu-[ξF]-CH2F)	
16300	21000	31000		CC(C)C[C@H](NC(=O)OCc1ccccc1)C(=O)NC(CO)C(=O)CF (stereo partly drawn) (Cbz-Leu-[ξS]-CH2F)	

Reference: ChEMBL document CHEMBL1130238, “Synthesis and biological activity of a series of potent fluoromethyl ketone inhibitors of recombinant human calpain I” (J Med Chem, 1997)
